Assays:
Sus scrofa = species on record: Sus scrofa; assay: Uncompetitive inhibition of fully reduced pig PAP using pNPP as substrate by UV-vis spectrophotometric analysis
Summary of the method: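 Pig PAP purified from the uterine fluid of a pregnant sow. Assays ran at pH 4.9 in 0.1 M sodium acetate with 25% DMSO, at 25 °C. pNPP was 1–12.5 mM (six levels) and inhibitor 50–300 μM. Rates were read at 405 nm. Kiuc came from a general inhibition equation fit.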

[1] = target: T1, Fe(3+)-Zn(2+) purple acid phosphatase (Phaseolus vulgaris) (UniProt P80366); assay: Competitive inhibition of red kidney bean PAP using pNPP as substrate by UV-vis spectrophotometric analysis
T1 sequence (whole entry): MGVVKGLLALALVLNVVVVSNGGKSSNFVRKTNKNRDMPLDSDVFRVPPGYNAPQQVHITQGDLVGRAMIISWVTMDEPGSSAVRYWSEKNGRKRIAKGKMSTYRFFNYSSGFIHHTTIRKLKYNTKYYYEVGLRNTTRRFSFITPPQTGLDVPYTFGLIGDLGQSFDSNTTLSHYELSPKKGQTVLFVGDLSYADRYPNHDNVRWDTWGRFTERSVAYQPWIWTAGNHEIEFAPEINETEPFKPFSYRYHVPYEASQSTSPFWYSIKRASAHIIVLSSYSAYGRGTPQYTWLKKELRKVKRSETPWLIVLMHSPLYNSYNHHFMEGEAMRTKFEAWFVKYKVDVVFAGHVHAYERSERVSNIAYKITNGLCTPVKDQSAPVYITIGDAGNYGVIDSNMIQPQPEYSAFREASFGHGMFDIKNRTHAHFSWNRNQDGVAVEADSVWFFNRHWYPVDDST
Summary of the method: (§1)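 Red kidney bean (Phaseolus vulgaris) PAP purified from the beans and used at 7.4 nM. Assays ran at pH 4.9 in 0.1 M sodium acetate with 25% DMSO, at 25 °C. Substrate was pNPP at 1, 3, 5, 7.5, 10 and 12.5 mM, with inhibitor at 50–300 μM. Product formation was read at 405 nm. Kic and Kiuc came from non-linear regression to the general inhibition equation.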

[2] = target: T2, Fe(3+)-Zn(2+) purple acid phosphatase (Phaseolus vulgaris, UniProt P80366); assay: Inhibition of red kidney bean PAP
T2 sequence (P80366 whole entry): T1 sequence (whole entry)
Summary of the method: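 PAP purified from Phaseolus vulgaris beans, used at 7.4 nM in 0.1 M sodium acetate pH 4.9 with 25% DMSO at 25 °C. pNPP substrate at 1, 3, 5, 7.5, 10 and 12.5 mM, inhibitor 50–300 μM. Product formation read at 405 nm. Kic and Kiuc came from a non-linear regression to the general inhibition equation.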

[3] = Inhibition of pig PAP; parameters: species or system Sus scrofa
[4] = target: T1, Fe(3+)-Zn(2+) purple acid phosphatase (Phaseolus vulgaris); assay: Uncompetitive inhibition of red kidney bean PAP using pNPP as substrate by UV-vis spectrophotometric analysis; summary of the method: as §1

Ki [2] [µM]	Ki [3] [µM]	Molecule	Kiuc (Sus scrofa) [µM]	Kic [1] [µM]	Kiuc [4] [µM]
		O=C(O)c1cn(Cc2ccccc2Cl)nn1	276	438	
		O=C(O)c1cn(Cc2cccc3ccccc23)nn1	184	2280	
30	40	VANADATE ION			
340	42	CC(=O)c1sc(C)nc1-c1ccc(C)cc1			
		O=C(O)c1cn(Cc2ccc(Cl)cc2)nn1	103	1070	
		O=C(O)c1cn(Cc2ccccc2)nn1	23		963
		COc1ccc(Cn2cc(C(=O)O)nn2)cc1	48		
2000	2000	O=P(O)(O)O [PHOSPHORIC ACID]			
		Cc1ccc(Cn2cc(C(=O)O)nn2)cc1	76	951	
